{"data": "Measurements gathered from unrelated publications", "target": "Histamine H3 receptor (HRH3, Homo sapiens, UniProt Q9Y5N1)", "technique": "radioligand"}
{"Structure (SMILES)": "CCC(=O)c1ccc(OCCCCCCN2CCCC(C)C2)cc1 (centres unmarked)", "effect on": "ligand displacement", "notes": "cell membranes", "Ki": "0.039 µM"}
{"Structure (SMILES)": "O=C1NC(=O)C(c2ccccc2)(c2ccc(OCCCN3CCCCC3)cc2)N1 (centres unmarked)", "effect on": "ligand displacement", "notes": "cell membranes", "Ki": "0.579 µM"}
{"Structure (SMILES)": "CCCCN1CCC(COC(=O)c2ccc(N)c(OCF)c2)CC1", "effect on": "cell-free assay", "Ki": "3.1 µM"}
{"Structure (SMILES)": "CC1CCCN(CCCCCCOc2ccc(-c3ccccc3)cc2)C1 (centres unmarked)", "effect on": "ligand displacement", "notes": "cell membranes", "Ki": "0.147 µM"}
{"Structure (SMILES)": "O=C1CCCc2ccc(OCCCN3CCCCC3)cc21", "effect on": "ligand displacement", "notes": "cell membranes", "Ki": "0.089 µM"}
{"Structure (SMILES)": "CCCc1ccc(OCCCCCCN2CCCC(C)C2)cc1 (centres unmarked)", "effect on": "ligand displacement", "notes": "cell membranes", "Ki": "0.0859 µM"}
{"Structure (SMILES)": "CN(C)c1ccc(/C=C/C=C2\\CCc3cc(OCc4ccc(OCCCN5CCCCC5)cc4)ccc3C2=O)cc1", "effect on": "ligand displacement", "notes": "cell membranes", "Ki": "0.068 µM"}
{"Structure (SMILES)": "CN1CCN(c2cc(Nc3ccc(OCCCN4CCCCC4)cc3)nc(N)n2)CC1", "effect on": "ligand displacement", "notes": "cell membranes", "Ki": "0.0118 µM"}
{"Structure (SMILES)": "CN(C)c1ccc(/C=C2\\CCc3ccc(OCc4ccc(OCCCN5CCCCC5)cc4)cc3C2=O)cc1", "effect on": "ligand displacement", "notes": "cell membranes", "Ki": "0.097 µM"}
{"Structure (SMILES)": "c1ccc(CNc2ccnc(Nc3ccc(OCCCN4CCCCC4)cc3)n2)cc1", "effect on": "ligand displacement", "notes": "cell membranes", "Ki": "0.00449 µM"}
{"Structure (SMILES)": "O=C1NC(c2ccccc2)(c2ccccc2)C(=O)N1CCCN1CCCCC1", "effect on": "ligand displacement", "notes": "cell membranes", "Ki": "0.00615 µM"}
